Test results as given in ChEMBL document CHEMBL1955770, “Inhibition of S/G2 phase CDK4 reduces mitotic fidelity” (J Biol Chem, 2006).
Activity calls are given as the source filed them. The calls are words filed in the database; no cut-off is given here.

Columns and labels:
[1] = system: HeLa; test: Cell cycle arrest in human HeLa cells assessed as accumulation at G1 phase at 2 uM treated 6 hr and measured 10 hr post double thymidine-synchrony release using propidium iodide staining by FACS analysis (reference value: 68 %); assay type: functional
[2] = target: Cyclin-dependent kinase 2/cyclin E1 (Homo sapiens, UniProt P24941); test: Inhibition of human CDK2-GST-tagged cyclin E using his-tagged Rb as substrate after 30 mins by scintillation counting method; assay type: protein-complex assay
[3] = system: HeLa; test: Decrease in borealin protein expression in human HeLa cells at 2 uM measured 14 hr post thymidine-synchrony release by immunoblot analysis; assay type: functional, cell-based
How it was run: (§1)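 Synchronized HeLa cells given 2 μM CDK4 inhibitor in early S phase and harvested at set times post-release. Lysed in supplemented NETN buffer on ice for 20 min. Lysates run on SDS-PAGE and immunoblotted for survivin, borealin and other chromosomal passenger proteins, with ECL detection. Cyclin D3 served as loading control.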

[4] = system: HeLa; test: Cell cycle arrest in human HeLa cells assessed as accumulation at G2/M phase at 2 uM treated 2 hr and measured 12 hr post double thymidine-synchrony release using propidium iodide staining by FACS analysis (reference value: 17 %); assay type: functional
How it was run: (§2)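 Cells harvested at set times post-release, fixed in 70% ethanol, stained with 5 μg/ml propidium iodide plus 0.5 mg/ml RNase A, and analysed by flow cytometry. Cell-cycle phase fractions calculated by ModFit.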

[5] = target: Hepatocyte growth factor receptor (Homo sapiens, UniProt P08581); test: Inhibition of c-Met using fluorescent substrate by IMAP assay
Hepatocyte growth factor receptor, sequence (P08581 whole entry): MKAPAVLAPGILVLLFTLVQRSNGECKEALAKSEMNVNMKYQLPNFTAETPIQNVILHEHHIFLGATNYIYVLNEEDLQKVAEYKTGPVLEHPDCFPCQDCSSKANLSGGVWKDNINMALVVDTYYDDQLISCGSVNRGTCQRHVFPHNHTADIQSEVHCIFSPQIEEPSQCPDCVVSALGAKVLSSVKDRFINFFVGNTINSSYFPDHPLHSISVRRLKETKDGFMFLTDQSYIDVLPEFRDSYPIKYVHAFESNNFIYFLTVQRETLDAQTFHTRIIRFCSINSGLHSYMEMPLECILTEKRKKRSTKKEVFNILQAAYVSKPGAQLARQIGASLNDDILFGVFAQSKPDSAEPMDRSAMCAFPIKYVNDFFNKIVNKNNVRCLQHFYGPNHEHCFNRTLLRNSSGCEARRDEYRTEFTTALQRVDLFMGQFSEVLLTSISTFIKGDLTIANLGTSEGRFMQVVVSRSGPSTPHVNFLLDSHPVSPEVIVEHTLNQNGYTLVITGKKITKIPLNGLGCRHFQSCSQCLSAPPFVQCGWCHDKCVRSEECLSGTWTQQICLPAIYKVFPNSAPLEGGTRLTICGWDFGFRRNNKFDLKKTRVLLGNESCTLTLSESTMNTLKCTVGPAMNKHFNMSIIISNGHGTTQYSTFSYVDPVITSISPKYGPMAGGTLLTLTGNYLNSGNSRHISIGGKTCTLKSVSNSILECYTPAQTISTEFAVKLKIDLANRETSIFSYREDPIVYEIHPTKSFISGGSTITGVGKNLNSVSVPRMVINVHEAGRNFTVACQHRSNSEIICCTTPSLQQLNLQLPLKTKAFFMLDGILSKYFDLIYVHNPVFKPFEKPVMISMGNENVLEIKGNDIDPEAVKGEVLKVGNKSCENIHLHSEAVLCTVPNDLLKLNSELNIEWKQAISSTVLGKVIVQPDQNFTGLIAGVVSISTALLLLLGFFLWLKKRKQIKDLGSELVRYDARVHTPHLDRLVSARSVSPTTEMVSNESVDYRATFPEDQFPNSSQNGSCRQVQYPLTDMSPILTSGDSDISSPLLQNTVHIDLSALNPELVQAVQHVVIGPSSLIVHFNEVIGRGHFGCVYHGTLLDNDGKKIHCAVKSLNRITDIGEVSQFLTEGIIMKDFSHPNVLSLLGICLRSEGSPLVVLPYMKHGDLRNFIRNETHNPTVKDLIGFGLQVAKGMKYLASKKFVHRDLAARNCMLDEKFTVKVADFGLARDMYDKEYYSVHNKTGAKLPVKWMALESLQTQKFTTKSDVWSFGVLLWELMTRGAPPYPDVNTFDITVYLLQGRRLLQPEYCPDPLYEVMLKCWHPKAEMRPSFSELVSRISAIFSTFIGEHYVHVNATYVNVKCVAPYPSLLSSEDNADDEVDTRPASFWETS
How it was run: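 Run in-house using IMAP: phosphorylated fluorescent peptide substrate binds preferentially to immobilized metal beads, which quantifies kinase activity. ATP at 3× the Km of each enzyme.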

[6] = system: HeLa; test: Effect on aurora B protein expression in human HeLa cells at 2 uM measured 14 hr post thymidine-synchrony release by immunoblot analysis; assay type: functional, cell-based; how it was run: as §1
[7] = system: HeLa; test: Cell cycle arrest in synchronized human HeLa cells assessed as re-joining to form single binuclear cells at 2 uM by time-lapse microscopy; assay type: functional, cell-based
[8] = system: HeLa; test: Cell cycle arrest in human HeLa cells assessed as accumulation at S phase at 2 uM treated 6 hr and measured 10 hr post double thymidine-synchrony release using propidium iodide staining by FACS analysis (reference value: 1 %); assay type: functional; how it was run: as §2
[9] = Cell cycle arrest in human SK-MEL-13 cells assessed as accumulation at S phase at 2 uM treated 1 hr and measured 10 hr post double hydroxyurea-synchrony release using propidium iodide staining by FACS analysis (reference value: 16 %); assay type: functional, cell-based
How it was run: (§3)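 SK-Mel-13 cells synchronized with 2 mM hydroxyurea, then treated with 2 μM CDK4 inhibitor or left untreated 1 h after release. Harvested at indicated times post-release, ethanol-fixed, propidium iodide/RNase stained, and DNA content read by FACS. Proportions of G1, S and G2/M cells derived with ModFit.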

[10] = system: HeLa; test: Cell cycle arrest in human HeLa cells assessed as delay in progression into mitosis at 2 uM measured after 8 to 20 hr post hydroxyurea-synchrony release by time-lapse microscopy; assay type: functional, cell-based
[11] = system: HeLa; test: Cell cycle arrest in human HeLa cells assessed as accumulation at G2/M phase at 2 uM treated 6 hr and measured 8 hr post double thymidine-synchrony release using propidium iodide staining by FACS analysis (reference value: 86 %); assay type: functional; how it was run: as §2
[12] = Cell cycle arrest in Rb-competent human SK-MEL-13 cells assessed as accumulation at S phase at 2 uM after 24 hrs by FACS analysis; assay type: functional
How it was run: (§4)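 Ethanol-fixed cells stained with propidium iodide/RNase A, DNA content read by FACS, phase and sub-diploid fractions calculated with ModFit.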

[13] = target: Cyclin-dependent kinase 4 (Homo sapiens) (UniProt P11802); test: Inhibition of CDK4-mediated Rb phosphorylation at ser 795 in human HCT116 cells at IC90 after 24 hrs by immunoblot analysis; assay type: cell-based; conditions: HCT-116
Cyclin-dependent kinase 4 (Homo sapiens), sequence (P11802 whole entry): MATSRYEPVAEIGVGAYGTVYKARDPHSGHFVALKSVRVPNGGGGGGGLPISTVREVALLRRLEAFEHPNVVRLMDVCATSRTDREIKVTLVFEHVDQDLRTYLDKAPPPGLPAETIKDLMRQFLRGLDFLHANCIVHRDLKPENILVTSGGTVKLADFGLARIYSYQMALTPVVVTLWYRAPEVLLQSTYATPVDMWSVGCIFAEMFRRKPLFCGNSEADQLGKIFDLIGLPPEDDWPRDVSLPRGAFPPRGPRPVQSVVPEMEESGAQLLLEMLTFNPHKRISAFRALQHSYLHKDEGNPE
How it was run: (§5)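 Asynchronous HCT-116 cells (DMEM, 3 mM HEPES, 10% serum, 37 °C, 5% CO₂) were given increasing inhibitor doses for 4 or 24 h. Lysis in NETN with phosphatase and protease inhibitors, then SDS-PAGE, nitrocellulose transfer and immunoblot for phospho-Rb (Ser-795) with HRP secondary and chemiluminescence.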

[14] = system: RKO; test: Toxicity in human RKO cells at IC50 after 3 days by MTT assay; assay type: cell-based; conditions: 72 h
[15] = target: Cyclin-dependent kinase 4/cyclin D1 (Homo sapiens, UniProt P11802); test: Inhibition of human GST-tagged CDK4-cyclin D1 using his-tagged Rb as substrate after 30 mins by scintillation counting method; assay type: protein-complex assay
Cyclin-dependent kinase 4/cyclin D1, sequence (P11802 whole entry): as above
Cyclin-dependent kinase 4/cyclin D1, sequence (P24385 whole entry, further chain): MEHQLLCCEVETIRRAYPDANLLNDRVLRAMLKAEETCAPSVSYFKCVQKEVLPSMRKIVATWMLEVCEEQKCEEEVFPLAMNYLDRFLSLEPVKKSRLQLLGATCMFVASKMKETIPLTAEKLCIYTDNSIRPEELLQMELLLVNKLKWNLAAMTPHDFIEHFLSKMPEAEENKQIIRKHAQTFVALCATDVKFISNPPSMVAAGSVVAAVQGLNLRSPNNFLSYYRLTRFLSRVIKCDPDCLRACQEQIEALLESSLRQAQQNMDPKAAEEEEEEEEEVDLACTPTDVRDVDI

[16] = system: HeLa; test: Cell cycle arrest in human HeLa cells assessed as accumulation at S phase at 2 uM treated 4 hr and measured 8 hr post double thymidine-synchrony release using propidium iodide staining by FACS analysis (reference value: 8 %); assay type: functional; how it was run: as §2
[17] = system: MDA-MB-453; test: Toxicity in human MDA-MB-453 cells at 8 uM by MTT assay; assay type: cell-based; conditions: mda-mb-453, 8 µM
[18] = system: MDA-MB-453; test: Toxicity in human MDA-MB-453 cells at IC50 after 3 days by MTT assay; assay type: cell-based; conditions: mda-mb-453, 72 h
[19] = Cell cycle arrest in human SK-MEL-13 cells assessed as accumulation at G1 phase at 2 uM treated 1 hr and measured 12 hr post double hydroxyurea-synchrony release using propidium iodide staining by FACS analysis (reference value: 40 %); assay type: functional, cell-based; how it was run: as §3
[20] = Cell cycle arrest in human SK-MEL-13 cells assessed as accumulation at S phase at 2 uM treated 1 hr and measured 8 hr post double hydroxyurea-synchrony release using propidium iodide staining by FACS analysis (reference value: 74 %); assay type: functional, cell-based; how it was run: as §3
[21] = system: SW480; test: Antiproliferative activity against human SW480 cells assessed as inhibition of S phase after 48 hrs by MTT assay; assay type: functional, cell-based; conditions: SW480, 48 h
How it was run: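 Cells grown in DMEM with 3 mM HEPES and 10% Serum Supreme at 37 °C, 5% CO2. Proliferation read by MTT assay 48 h after drug addition; IC50 given as mean of two separate determinations, each in duplicate.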

[22] = system: HeLa; test: Cell cycle arrest in Rb-deficient human HeLa cells assessed as accumulation at G1 phase at 2 uM after 24 hrs by FACS analysis; assay type: functional; how it was run: as §4
[23] = system: HeLa; test: Cell cycle arrest at G2 phase in human HeLa cells assessed as delay in phosphotyrosine 15 CDK2 accumulation at 2 uM treated at early S phase measured after 6-14 hr post thymidine-synchrony release by immunoblot method; assay type: functional, cell-based
How it was run: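 HeLa cells synchronized by double thymidine block and released, treated with 2 μM inhibitor in early S phase, or left untreated. Harvested at set times after release, lysed in NETN with phosphatase and protease inhibitors, run on SDS-PAGE and immunoblotted for cyclin B1 and phosphotyrosine 15 CDK1/2, with cyclin D3 as loading control. Detection by HRP secondary and ECL.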

[24] = system: HeLa; test: Cell cycle arrest at G2 phase in human HeLa cells assessed as effect on cyclin A accumulation at 2 uM treated at early S phase measured after 6-14 hr post thymidine-synchrony release by immunoblot method; assay type: functional, cell-based
[25] = system: HeLa; test: Cell cycle arrest in human HeLa cells assessed as time delay in progression through G2/M phase at 2 uM treated at 4 hr post double thymidine-synchrony release using propidium iodide staining by FACS analysis; assay type: functional; how it was run: as §2
[26] = target: Cyclin-dependent kinase 4 (Homo sapiens) (UniProt P11802); test: Inhibition of CDK4-mediated Rb phosphorylation at ser 795 in human HCT116 cells at IC50 after 24 hrs by immunoblot analysis; assay type: cell-based; conditions: HCT-116; how it was run: as §5

In the case of `COc1cccc(C(=O)c2sc(Nc3ccc(N4CCN(C(C)C)CC4)cc3)nc2N)c1`, the Activity [1] is reported as 56%, the IC50 [2] is reported as 4.14 µM and the Activity [3] is reported as “Active”. The Activity [4] was 88%, the IC50 [5] was greater than 20 µM and the Activity [6] was “inactive”. For the same molecule, the Activity [7] was “Active”, the Activity [8] was 1% and the Activity [9] was 14%. The Activity [10] was “Active”, the Activity [11] was 88% and the Activity [12] was 7%. The inhibition [13] was “Active”, the Activity [14] was “Toxic” and the IC50 [15] was 0.02 µM. The Activity [16] was 4%, the Activity [17] was “Toxic” and the Activity [18] was “Toxic”. For the same molecule, the Activity [19] was 13%, the Activity [20] was 18% and the IC50 [21] was 1.06 µM. The Activity [22] was 49%, the Activity [23] was “Active” and the Activity [24] was “inactive”. The Time [25] was 2 h and the inhibition [26] was “Active”.
With `CN1CCN(c2ccc(Nc3nc(N)c(C(=O)c4ccc5c(c4)OCCO5)s3)cc2)CC1` the Activity [1] was 56%, the IC50 [2] was 2.36 µM and the Activity [3] was “Active”. For the same molecule, the Activity [4] was 88%, the IC50 [5] was greater than 20 µM and the Activity [6] was “inactive”. For the same molecule, the Activity [7] was “Active”, the Activity [8] was 1% and the Activity [9] was 14%. For the same molecule, the Activity [10] was “Active”, the Activity [11] was 88% and the Activity [12] was 7%. For the same molecule, the inhibition [13] was “Active”, the Activity [14] was “Toxic” and the IC50 [15] was 0.02 µM. For the same molecule, the Activity [16] was 4%, the Activity [17] was “Toxic” and the Activity [18] was “Toxic”. For the same molecule, the Activity [19] was 13%, the Activity [20] was 18% and the IC50 [21] was 3.67 µM. The Activity [22] was 49%, the Activity [23] was “Active” and the Activity [24] was “inactive”. The Time [25] was 2 h and the inhibition [26] was “Active”.
